ChEMBL document CHEMBL3108662, “Controlled oxygen release from pyridone endoperoxides promotes cell survival under anoxic conditions” (J Med Chem, 2013)
Activity calls are given as the source filed them. The rule behind the calls is not given here.

Tests used:
[1] = Induction of oxygen release in H2O/D2O; assay type: physicochemical
[2] = Drug degradation in H2O/D2O assessed as byproduct formation at 37 degC by 1H-NMR spectroscopic analysis; assay type: physicochemical
[3] = Half life in H2O/D2O at 37 degC by 1H-NMR spectroscopic analysis; assay type: ADME
[4] = Induction of oxygen release in H2O/D2O relative to DMSO-treated control; assay type: physicochemical
Rattus norvegicus [5] = species: Rattus norvegicus; assay: Growth promoting activity in rat primary smooth muscle cells under normoxic condition at 100 to 200 ug/mL measured over 4 days by WST-1 assay; assay type: functional
In short: (§1)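 Primary smooth muscle cells freshly isolated from rat bladder, seeded at 4000 cells/cm² in DMEM/10% FBS/1% Pen/Strep. Additive dissolved in 1:50 H₂O/DMSO and added at 10–200 µg/mL, with or without vitamin C (100 or 200 µg/mL). Normoxic at 37°C, 5% CO₂, or anoxic in sealed N₂-degassed medium, up to 4 days. WST-1 read on days 1–4 (3 h, A450). Triplicates, normalized to untreated = 100%.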

[6] = Cytotoxicity against rat primary smooth muscle cells assessed as growth inhibition under normoxic condition at 100 to 200 ug/mL measured over 4 days by WST-1 assay; assay type: cell-based; conditions: 96 h; in short: as §1
3T3 [7] = assay: Growth promoting activity in […] cells assessed as change in cell growth under anoxic condition at 100 ug/ml measured over 4 days by WST-1 assay; assay type: functional, cell-based
In short: (§2)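 3T3 fibroblasts seeded at 4000 cells/cm² in DMEM/10% FBS/1% Pen/Strep. Additive from 1:50 H₂O/DMSO at 10–200 µg/mL, with or without vitamin C (100 or 500 µg/mL). Normoxic at 37°C, 5% CO₂, or anoxic with N₂-degassed medium and N₂ glove-bag handling in sealed bags, no medium change, up to 4 days. Daily WST-1 (1:10, 3 h, A450). Triplicates, normalized to untreated control = 100%.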

3T3 [8] = assay: Growth promoting activity in […] cells under anoxic condition at 500 ug/mL measured on day 1 by WST-1 assay; assay type: functional, cell-based; in short: as §2
3T3 [9] = assay: Cytotoxicity against […] cells assessed as growth inhibition under normoxic condition at 500 ug/mL after 2 days by WST-1 assay; assay type: cell-based; conditions: 3t3, 48 h; in short: as §2
3T3 [10] = assay: Growth promoting activity in […] cells under anoxic condition at 29 uM measured on day 1 by WST-1 assay in presence of 100 ug/mL vitamin C; assay type: functional, cell-based
In short: (§3)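 3T3 fibroblasts plated at 4000 cells/cm² in DMEM/F-12 with 10% FBS and 1% Pen/Strep. Compound in 1:50 H2O/DMSO was added at 10, 50, 100 or 200 µg/mL, alone or with vitamin C in water (100 or 500 µg/mL). Run normoxic (37°C, 5% CO2) or anoxic (N2-degassed medium, sealed bags under N2, no medium change, up to 4 days). WST-1 read at 450 nm after 3 h on days 1-4. Growth normalized to untreated control as 100%. Triplicates.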

[11] = Induction of singlet oxygen release in water at 0.1 mM measured every 10 mins by SOSG assay in presence of 0.37 mM vitamin C; assay type: physicochemical; conditions: buffer, 100 µM
In short: (§4)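 Singlet oxygen sensor green was dissolved in MeOH. Compound was dissolved in MeOH, then diluted in water, with or without vitamin C dissolved in water. Fluorescence (ex/em 488/525 nm) recorded every 10 min at 37 °C. Blanks of SOSG or SOSG/vitamin C were subtracted. Triplicates.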

[12] = Induction of singlet oxygen release in water at 0.1 mM measured every 10 mins by SOSG assay; assay type: physicochemical; conditions: buffer, 100 µM; in short: as §4
[13] = Cytotoxicity against rat primary smooth muscle cells assessed as growth inhibition under anoxic condition at 50 ug/mL measured over 4 days by WST-1 assay in presence of 200 ug/mL vitamin C; assay type: cell-based; conditions: 96 h
In short: (§5)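 Primary smooth muscle cells freshly isolated from rat bladder, plated at 4000 cells/cm² in DMEM/F-12, 10% FBS, 1% Pen/Strep. Compound was added from 1:50 H2O/DMSO at 10–200 µg/mL, with or without vitamin C in water at 100 or 200 µg/mL. Normoxic (37°C, 5% CO2) or anoxic runs: N2-degassed medium, plates sealed under N2 for up to 4 days without medium change. WST-1 absorbance at 450 nm after 3 h, days 1-4. Normalized to untreated control as 100%. Triplicates.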

[14] = Cytotoxicity against rat primary smooth muscle cells assessed as growth inhibition under anoxic condition at 50 ug/mL measured over 4 days by WST-1 assay; assay type: cell-based; conditions: 96 h; in short: as §5
Rattus norvegicus [15] = species: Rattus norvegicus; assay: Growth promoting activity in rat primary smooth muscle cells under normoxic condition at 29 uM measured over 4 days by WST-1 assay in presence of 100 ug/mL vitamin C; assay type: functional; in short: as §5
Rattus norvegicus [16] = species: Rattus norvegicus; assay: Growth promoting activity in rat primary smooth muscle cells under anoxic condition at 29 uM measured over 4 days by WST-1 assay in presence of 100 ug/mL vitamin C; assay type: functional; in short: as §5
Rattus norvegicus [17] = species: Rattus norvegicus; assay: Growth promoting activity in rat primary smooth muscle cells under normoxic condition at 50 ug/mL measured over 4 days by WST-1 assay in presence of 100 to 200 ug/mL vitamin C; assay type: functional; in short: as §5
[18] = Cytotoxicity against rat primary smooth muscle cells assessed as growth inhibition under normoxic condition at 50 ug/mL measured over 4 days by WST-1 assay; assay type: cell-based; conditions: 96 h; in short: as §5
3T3 [19] = assay: Cytotoxicity against […] cells assessed as growth inhibition under anoxic condition at 29 uM measured on day 1 by WST-1 assay in presence of 100 ug/mL vitamin C; assay type: cell-based; conditions: 3t3, 29 µM; in short: as §3
3T3 [20] = assay: Cytotoxicity against […] cells under normoxic condition at 29 uM measured over 4 days by WST-1 assay in presence of 100 ug/mL vitamin C; assay type: cell-based; conditions: 3t3, 96 h; in short: as §3
3T3 [21] = assay: Cytotoxicity against […] cells under anoxic condition at 29 uM measured over 4 days by WST-1 assay in presence of 100 ug/mL vitamin C; assay type: cell-based; conditions: 3t3, 96 h; in short: as §3
3T3 [22] = assay: Cytotoxicity against […] cells assessed as growth inhibition under anoxic condition at 50 ug/ml measured over 4 days by WST-1 assay in presence of vitamin C; assay type: cell-based; conditions: 3t3, 96 h; in short: as §3
3T3 [23] = assay: Cytotoxicity against […] cells assessed as growth inhibition under normoxic condition at 50 ug/ml measured over 4 days by WST-1 assay in presence of vitamin C; assay type: cell-based; conditions: 3t3, 96 h; in short: as §3
3T3 [24] = assay: Cytotoxicity against […] cells assessed as growth inhibition under anoxic condition at 200 ug/ml measured over 4 days by WST-1 assay in presence of vitamin C relative to control; assay type: functional, cell-based; in short: as §3
3T3 [25] = assay: Cytotoxicity against […] cells assessed as growth inhibition under normoxic condition at 200 ug/ml measured over 4 days by WST-1 assay in presence of vitamin C relative to control; assay type: cell-based; conditions: 3t3, 96 h; in short: as §3
3T3 [26] = assay: Growth promoting activity in rat 3T3 cells under normoxic condition at 100 to 200 ug/mL measured on day 1 by WST-1 assay in presence of 500 ug/mL vitamin C; assay type: functional, cell-based; in short: as §3
3T3 [27] = assay: Cytotoxicity against […] cells assessed as growth inhibition under normoxic condition at 100 ug/ml measured on day 4 by WST-1 assay in presence of vitamin C relative to control; assay type: cell-based; in short: as §3
3T3 [28] = assay: Cytotoxicity against […] cells assessed as growth inhibition under anoxic condition at 29 to 580 uM measured over 4 days by WST-1 assay in presence of 100 ug/mL vitamin C; assay type: cell-based; conditions: 3t3, 96 h; in short: as §3
3T3 [29] = assay: Cytotoxicity against […] cells assessed as growth inhibition under anoxic condition at 29 uM measured over 4 days by WST-1 assay; assay type: cell-based; conditions: 3t3, 96 h; in short: as §3
3T3 [30] = assay: Cytotoxicity against […] cells assessed as growth inhibition under normoxic condition at 29 to 580 uM measured over 4 days by WST-1 assay in presence of 100 ug/mL vitamin C; assay type: cell-based; conditions: 3t3, 96 h; in short: as §3
3T3 [31] = assay: Cytotoxicity against […] cells assessed as growth inhibition under normoxic condition measured over 4 days by WST-1 assay; assay type: cell-based; conditions: 3t3, 96 h; in short: as §3
[32] = Cytotoxicity against rat primary smooth muscle cells assessed as growth inhibition under normoxic condition measured over 4 days by WST-1 assay; assay type: cell-based; conditions: 96 h; in short: as §5
3T3 [33] = assay: Cytotoxicity against […] cells assessed as growth inhibition under anoxic condition at 100 ug/ml measured on day 4 by WST-1 assay in presence of vitamin C relative to control; assay type: cell-based; in short: as §3
[34] = Cytotoxicity against rat primary smooth muscle cells assessed as growth inhibition under anoxic condition up to 100 ug/mL measured over 4 days by WST-1 assay; assay type: cell-based; conditions: 96 h; in short: as §1
Rattus norvegicus [35] = species: Rattus norvegicus; assay: Growth promoting activity in rat primary smooth muscle cells under anoxic condition at 50 ug/mL measured over 4 days by WST-1 assay in presence of 100 ug/mL vitamin C; assay type: functional; in short: as §1
Rattus norvegicus [36] = species: Rattus norvegicus; assay: Growth promoting activity in rat primary smooth muscle cells under normoxic condition at 10 to 50 ug/mL measured over 4 days by WST-1 assay; assay type: functional; in short: as §1

Question: Which Activity [1] does the source give for `COCCOCCOCCOC(=O)CN1C(=O)C2(C)C=CC1(C)OO2` (configuration not stated) here?
Answer: 50%

Question: What about the Drug degradation [2] of the same compound?
Answer: > 50%

Question: And the half-life [3]?
Answer: 240 min

Question: Which Activity [1] does the source give for `COCCOCCOCCOC(=O)CN1C(=O)C2C=CC1(C)OO2` (configuration not stated) here?
Answer: 50%

Question: And the Drug degradation [2]?
Answer: > 50%

Question: What about the half-life [3] of the same compound?
Answer: 240 min

Question: What does the source list for `COCCOCCOCCOC(=O)CN1C(=O)C2(C)C=C(C)C1OO2` (configuration not stated)?
Answer: Activity [4]: 47%; half-life [3]: 780 min

Question: Which Activity (Rattus norvegicus [5]) does the source give for `O=C1O[C@H]([C@@H](O)CO)C(O)=C1O` [ASCORBIC ACID] here?
Answer: inactive

Question: And the Activity [6]?
Answer: Non-toxic

Question: And the Activity (3T3 [7])?
Answer: inactive

Question: What about the Activity (3T3 [8]) of the same compound?
Answer: Active

Question: What about the Activity (3T3 [9]) of the same compound?
Answer: Toxic

Question: Which Activity [1] does the source give for `COCCOCCOCCOC(=O)CN1C(=O)C2(C)C=C(C)C1(C)OO2` (configuration not stated) here?
Answer: 10%

Question: And the Drug degradation [2]?
Answer: > 50%

Question: What about the half-life [3] of the same compound?
Answer: 900 min

Question: Which results are given for `COCCOCCOCCOC(=O)CN1C(=O)C2(C)C=CC1OO2` (configuration not stated)?
Answer: Activity (3T3 [10]): Active; Activity [11]: Not Active; Activity [12]: Active; Activity [13]: Toxic; Activity [14]: Toxic; Activity (Rattus norvegicus [15]): Active; Activity (Rattus norvegicus [16]): Active; Activity (Rattus norvegicus [17]): Active; Activity [18]: Toxic; Activity (3T3 [19]): Non-toxic; Activity (3T3 [20]): Toxic; Activity (3T3 [21]): Toxic; Activity (3T3 [22]): Toxic; Activity (3T3 [23]): Toxic; Activity (3T3 [24]): inactive; Activity (3T3 [25]): Non-toxic; Activity (3T3 [26]): Active; fold change (FC) (3T3 [27]): 10; Activity (3T3 [28]): Non-toxic; Activity (3T3 [29]): Non-toxic; Activity (3T3 [30]): Non-toxic; growth inhibition (GI) (3T3 [31]): Dose-dependent effect; growth inhibition (GI) [32]: Dose-dependent effect; Drug degradation [2]: 20%; Activity [4]: 78%; fold change (FC) (3T3 [33]): 2

Question: Which Activity [4] does the source give for `COCCOCCOCCOC(=O)CN1C(=O)C2C=CC1OO2` (configuration not stated) here?
Answer: 18%

Question: And the half-life [3]?
Answer: 30 min

Question: With `COCCOCCOCCOC(=O)Cn1cccc(C)c1=O` as the compound, how does the Activity [34] read?
Answer: Non-toxic

Question: What about the Activity (Rattus norvegicus [35]) of the same compound?
Answer: inactive

Question: What about the Activity (Rattus norvegicus [36]) of the same compound?
Answer: inactive
